SENP7 inh – blocks the human protease SENP7; Q9BQF6; inhibition, % at 5 µM; AID 434973; recombinant SENP7, Z-RLRGG-aminoluciferin luminescence, 40 min; 330,000 tested, 1.5% active;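 active = inhibition above about 50% at the single test dose, limit read from the data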
SENP8 block-1 – inhibitors of human SENP8 protease | 360,000 tested, 0.64% active | Q96LD8 | inhibition, % at 20 µM | recombinant SENP8, Nedd8 substrate fluorescence | AID 602440; in the data active = inhibition mostly above about 40%, no sharp cut-off; inactive = mostly below about 27%
SENP6 block – blocks the human protease SENP6; Recombinant SENP6 catalytic domain, aminoluciferin luminescence; inhibition, % at 10 µM; 330,000 tested, 1.8% active; AID 2599;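 active = inhibition above about 50% at the single tested dose, limit read from the data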
Target sequence (Q9GZR1 628-1112 limits assumed): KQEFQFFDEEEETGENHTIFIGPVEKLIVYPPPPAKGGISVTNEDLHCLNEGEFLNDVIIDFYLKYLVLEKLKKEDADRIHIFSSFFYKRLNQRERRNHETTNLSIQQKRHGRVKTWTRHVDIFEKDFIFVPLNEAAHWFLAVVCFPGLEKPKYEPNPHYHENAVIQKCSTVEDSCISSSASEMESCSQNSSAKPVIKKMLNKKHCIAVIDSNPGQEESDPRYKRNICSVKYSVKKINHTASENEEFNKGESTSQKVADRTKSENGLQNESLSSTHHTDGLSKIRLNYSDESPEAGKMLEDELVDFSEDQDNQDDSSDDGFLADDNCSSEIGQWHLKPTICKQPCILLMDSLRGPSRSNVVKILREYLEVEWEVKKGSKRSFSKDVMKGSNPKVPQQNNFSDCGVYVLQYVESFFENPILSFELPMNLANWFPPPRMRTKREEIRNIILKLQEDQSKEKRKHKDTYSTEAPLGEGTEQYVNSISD
SENP1 inh – blocks the human SENP1 SUMO protease catalytic domain | Q9P0U3 | 360,000 tested, 0.21% active | recombinant SENP1 catalytic domain, CyPet-SUMO1-YPet FRET cleavage | inhibition, % at 10 µM;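 active = inhibition at least 30% at 10 µM, raw YFP signal under a set limit, fluorescence ratio 0.5 to 1.5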
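material = recombinant human SENP1 catalytic domain, His6-tagged | quantity = 20 pM enzyme | reagent = 25 nM SUMO1 FRET substrate | compound dosing = 10 µM single point, 0.5% DMSO | timing = 50 min enzyme reaction, room temperature, light-protected | detection = FRET, CFP and YFP emission | control set = no-enzyme low, enzyme-DMSO high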
Platelet DG rel – modulates dense granule release in human platelets | human platelet-rich plasma, SFLLRN dense granule ATP release, luminescence | inhibition, %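 (compounds screened at 7.5 µM in platelet-rich plasma)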 | 300,000 tested, 0.22% active | AID 1663;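 active = mean replicate score, as percent of positive control, at or above 50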
SENP8 block-2 – blocks the human protease SENP8; inhibition, % at 10 µM; 330,000 tested, 1.2% active; AID 2540; purified SENP8, Z-RLRGG-aminoluciferin cleavage, luminescence; in the data active = inhibition above about 50%
SENP8 confirm – confirmation of human SENP8 protease inhibitors | shares compounds with SENP7 inh | Recombinant SENP8, Z-RLRGG-aminoluciferin luminescence, 60 min | inhibition, % at 12.5 µM | 6,200 tested, 40% active | AID 488912;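 active = mean inhibition across replicates above about 50%, limit read from the data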
SENP6 confirm – confirmation of human SENP6 protease inhibitors. 6,200 tested, 58% active. recombinant SENP6, Z-RLRGG-aminoluciferin luminescence. inhibition, % at 12.5 µM. shares compounds with SENP7 inh
SENP7 confirm – human SENP7 inhibition, confirmed; shares compounds with SENP7 inh; recombinant SENP7, Z-RLRGG-aminoluciferin luminescence, 40 min; inhibition, % at 12.5 µM; 6,200 tested, 69% active; AID 488917
Casp3 SENP sel – selectivity test for SENP inhibitors: human caspase-3 inhibition; inhibition, % at 12.5 µM; 6,200 tested, 60% active; shares compounds with SENP7 inh; purified caspase-3, Z-DEVD-aminoluciferin luminescence, 60 min;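 active = mean inhibition above about 50%, limit read from the data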
Target sequence (P42574 28-227 limits assumed): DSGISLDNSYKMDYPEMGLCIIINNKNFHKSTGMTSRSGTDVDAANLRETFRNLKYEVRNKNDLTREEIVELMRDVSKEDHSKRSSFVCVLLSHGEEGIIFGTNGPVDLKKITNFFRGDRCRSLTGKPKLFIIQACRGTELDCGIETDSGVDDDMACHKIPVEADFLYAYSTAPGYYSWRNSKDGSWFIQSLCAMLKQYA
SENP luc ctr – luminescence interference (SENP counter-screen). shares compounds with SENP7 inh. Pre-incubated SENP8/Z-RLRGG-aminoluciferin, luciferase luminescence interference. inhibition, % at 12.5 µM. 6,200 tested, 39% active;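 active = mean inhibition above about 50% when retested at one dose, limit read from the data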
Of the large screens only hits and unclear results are named; the others gave an inactive call (follow-up assays come after a bar, where shown). Shown are actives, neighbours in structure and some others; about 2.6% of the full set was active somewhere.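 Rule for the calls, unless noted: active = mean inhibition above about 50% in the one-dose retest (limit read from the data); inactive = the rest.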

Cc1ccc(N2C(=O)c3ccc(N)cc3C2=O)cc1C	SENP7 inh 50.6, SENP6 block 64.7 | SENP8 confirm 63.0 | SENP6 confirm 59.8 | SENP7 confirm 85.9 | Casp3 SENP sel 54.5 | SENP luc ctr 62.8
O=C(CNC(=O)c1ccccc1)N/N=C/c1cccs1	none
NC(=O)C1CCN(C(=O)CC2(CC(=O)O)CCCC2)CC1	none
Cc1cccc(NC(=O)Nc2ccc3c(c2)CCC3)c1	SENP7 inh 62 | SENP8 confirm inactive | SENP6 confirm inactive | SENP7 confirm inactive | Casp3 SENP sel inactive | SENP luc ctr inactive
COc1ccc(NC(=O)Nc2ccccc2SC)cc1	SENP7 inh 97.6, SENP6 block 95.7, SENP8 block-2 92.0 | SENP8 confirm 95.1 | SENP6 confirm 95.7 | SENP7 confirm 100.6 | Casp3 SENP sel 95.6 | SENP luc ctr inactive
Cc1ccccc1NC(=O)c1cc2ccccn2n1	SENP7 inh 67, SENP8 block-2 62 | SENP8 confirm 72 | SENP6 confirm 70 | SENP7 confirm 89 | Casp3 SENP sel 87 | SENP luc ctr 74
COc1c2occc2c(OC)c2c(=O)cc(C)oc12	none
C=CCn1c(=NC(=O)c2cc(-c3cccs3)nc3ccccc23)sc2cc(S(N)(=O)=O)ccc21	none
COc1cc(NCc2ccccc2)c2ncn(C(C)C)c2c1	none (no result: Platelet DG rel)
COc1cc(/C=N/NC(=O)c2cncc(Br)c2)cc([N+](=O)[O-])c1O	SENP7 inh 72, SENP6 block 83, SENP8 block-2 66 | SENP8 confirm 84 | SENP6 confirm 80 | SENP7 confirm 96 | Casp3 SENP sel 84 | SENP luc ctr 61
c1ccc(C2=NNC(c3ccccn3)=NN2)nc1	SENP6 block 78, SENP8 block-2 74 | SENP8 confirm inactive | SENP6 confirm 89 | SENP7 confirm 100 | Casp3 SENP sel 96 | SENP luc ctr 75
CSc1ccccc1NC(=O)Nc1ccc(Cl)cc1	SENP7 inh 95.8, SENP8 block-2 92.3 | SENP8 confirm inactive | SENP6 confirm 95.8 | SENP7 confirm 100.7 | Casp3 SENP sel 85.1 | SENP luc ctr 63.2
O=[N+]([O-])c1ccc(N2CCOCC2)nc1	none
Cc1cccc(NC(=O)c2ccc3c(c2)OCCO3)n1	SENP7 inh 83, SENP6 block 78, SENP8 block-2 59 | SENP8 confirm inactive | SENP6 confirm 75 | SENP7 confirm 92 | Casp3 SENP sel 89 | SENP luc ctr 76
COc1ccc(-c2[nH]n(-c3ccc([N+](=O)[O-])cc3)c(=O)c2C=NCc2ccc(F)cc2)cc1	none
N#C/C(=C\c1ccccn1)c1nc2ccccc2s1	none
Cc1ccc(/C=N/Nc2ccc3ccccc3n2)o1	SENP7 inh 88, SENP6 block 79, SENP8 block-2 85 (no result: Platelet DG rel) | SENP8 confirm 93 | SENP6 confirm 93 | SENP7 confirm 100 | Casp3 SENP sel 92 | SENP luc ctr 85
CC(=O)c1ccc(NC(=O)CC2Nc3cccc4cccc(c34)NC2=O)cc1 (stereo not given)	SENP7 inh 56.3, SENP6 block 88.5, SENP8 block-2 50.3 | SENP8 confirm inactive | SENP6 confirm inactive | SENP7 confirm inactive | Casp3 SENP sel inactive | SENP luc ctr inactive
Cc1ccc(C(=O)Nc2ccc3c(c2)OCCO3)c(Cl)c1	SENP7 inh 84.7, SENP6 block 89.1, SENP8 block-2 78.0 | SENP8 confirm 81.4 | SENP6 confirm 78.6 | SENP7 confirm 93.7 | Casp3 SENP sel 86.8 | SENP luc ctr 81.8
Cc1ccc2nc(-c3ccc(O)c(O)c3)cn2c1	SENP7 inh 57, SENP6 block 72 | SENP8 confirm 69 | SENP6 confirm 67 | SENP7 confirm 90 | Casp3 SENP sel 84 | SENP luc ctr 72
COc1ccc(OC)c(-n2nnnc2SCC(=O)Nc2ccc(C(=O)N3CCCCC3)cc2)c1	SENP7 inh 57 | SENP8 confirm inactive | SENP6 confirm inactive | SENP7 confirm inactive | Casp3 SENP sel inactive | SENP luc ctr inactive
COc1cc2c3c(c1)c(N=NC(N)=S)c(O)n3C(C)(C)C=C2C	none
CC(C)(C)C(=O)OC/C(N)=N/OC(=O)c1ccccc1	none
COc1cc(C(=O)NCCN2C(=O)S/C(=C\c3cccs3)C2=O)cc(OC)c1OC	SENP7 inh 64.1, SENP8 block-2 55.6 | SENP8 confirm inactive | SENP6 confirm inactive | SENP7 confirm inactive | Casp3 SENP sel inactive | SENP luc ctr inactive
COc1ccccc1Nc1nc(-c2cccnc2)cs1	SENP7 inh 52.7, SENP6 block 67.4, SENP8 block-2 50.4 | SENP8 confirm inactive | SENP6 confirm inactive | SENP7 confirm 77.9 | Casp3 SENP sel inactive | SENP luc ctr 59.8
Cc1cccc(NC(=O)c2cc3c(s2)-c2c(C)cccc2OC3)n1	SENP7 inh 86 | SENP8 confirm inactive | SENP6 confirm inactive | SENP7 confirm inactive | Casp3 SENP sel inactive | SENP luc ctr inactive
Cc1nc(Cl)cc(N/N=C/c2ccc(O)cc2O)n1	SENP7 inh 95, SENP6 block 97, SENP8 block-2 93 | SENP8 confirm 92 | SENP6 confirm 92 | SENP7 confirm 100 | Casp3 SENP sel 92 | SENP luc ctr 92
Cc1cccc(OC(=O)CCN2C(=O)C3C4C=CC(C5CC45)C3C2=O)c1C (stereo not given)	none
Clc1ccc(CSc2nnc(-c3ccc4c(c3)OCO4)o2)cc1	none
O=C(Oc1ccc(/C=N/O)cc1)c1ccccc1	SENP7 inh 80, SENP6 block 78 | SENP8 confirm 66 | SENP6 confirm 65 | SENP7 confirm 89 | Casp3 SENP sel 72 | SENP luc ctr 79
O=C(Nc1nccs1)c1ccc2c(c1)OCO2	SENP6 block 63 | SENP8 confirm inactive | SENP6 confirm inactive | SENP7 confirm 68 | Casp3 SENP sel 67 | SENP luc ctr inactive
CC(=O)c1ccc(S(=O)(=O)N(CCCO)Cc2cc3cc(C)ccc3[nH]c2=O)cc1	none
Cc1c(N/N=C(\C#N)C(=O)c2ccc(Cl)cc2)c(=O)n(-c2ccccc2)n1C	none (no result: SENP7 inh, SENP6 block, SENP8 block-2)
COc1ccccc1CN1CC(C(=O)NCCN(C)CCc2ccccc2)CCC1=O (stereo not given)	none
N#C/C(=C(/O)c1cccc(F)c1)c1nc2ccccc2s1	SENP7 inh 56, SENP6 block 91, SENP8 block-2 77 | SENP8 confirm 58 | SENP6 confirm 59 | SENP7 confirm 72 | Casp3 SENP sel 77 | SENP luc ctr inactive
